# Screening results (PubChem BioAssay)
# In the library only some 4% were active in any assay of this set; here they are far more common.
# OX1R antag-1 = human HCRTR1 antagonism. O43613. CHO/OX1R cells, Fluo-8 calcium fluorescence, orexin A. inhibition, % at 5 µM. 330,000 tested, 0.43% active. AID 434989;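 active = inhibition above its plate's threshold, mean inhibition of all tested compounds on the plate plus 3 SD, cut at about 37% in these data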;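 note: 0% = orexin A challenge wells and 100% = SB-334867-A antagonist wells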
# CHO parental Ca = signal in parental CHO cells, OX1R antagonist counter-screen; 330,000 tested, 0.63% active; inhibition, % at 5.6 µM; parental CHO-K1, ATP-induced calcium, Fluo-8 fluorescence;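 active = inhibition above that plate's mean sample inhibition plus 3 SD, cut at about 26% in these data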;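 note: 0% = ATP-challenged DMSO wells and 100% = DMSO wells without ATP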
#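 Test system: untransfected parental CHO cell line. Compound: one dose, 5.6 µM nominal. Detection: intracellular calcium via Fluo-8 no-wash fluorescent dye. Measure: % inhibition. Benchmarks: ATP-challenged DMSO wells low, unchallenged DMSO wells high.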
# TAAR1 antag = antagonists of human TAAR1; Q96RJ0; CHO RD-HGA16 TAAR1, Fluo-8 calcium fluorescence, antagonist; inhibition, % at 3 µM; 360,000 tested, 1.5% active;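 active = inhibition above a per-plate cutoff, the mean inhibition of test compounds on that plate plus 3 SD, cut at about 49% in these data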;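 note: 0% = DMSO plus EC80 beta-PEA response and 100% = DMSO alone without agonist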
# Target sequence (Q96RJ0 whole entry, looked up): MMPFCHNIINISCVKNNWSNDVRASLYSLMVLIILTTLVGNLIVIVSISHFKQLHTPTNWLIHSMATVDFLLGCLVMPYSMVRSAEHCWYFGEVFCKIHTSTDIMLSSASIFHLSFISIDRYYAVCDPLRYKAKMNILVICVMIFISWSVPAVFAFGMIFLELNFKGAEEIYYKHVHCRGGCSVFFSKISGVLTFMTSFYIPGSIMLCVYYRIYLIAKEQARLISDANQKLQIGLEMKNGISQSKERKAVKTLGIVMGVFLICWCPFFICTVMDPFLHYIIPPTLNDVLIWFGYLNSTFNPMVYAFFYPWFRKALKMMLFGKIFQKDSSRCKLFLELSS
#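 Test system: hTAAR1-expressing CHO RD-HGA16 cells, Gα16-coupled; Probe or stimulus: EC80 β-phenethylamine stimulus; Compound dosing: single nominal final test compound concentration of 3 µM; Timing: 140 s kinetic read after compound, 140 s after agonist; Signal: Fluo-8 calcium-sensitive fluorescence; Measure: % inhibition of agonist calcium response; Controls: DMSO and EC80 PEA controls.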
# TAAR1 agonist = agonists of human TAAR1 | CHO RD-HGA16 TAAR1, Fluo-8 calcium fluorescence; vehicle wells 0%, saturating PEA agonist 100% | activation, % at 3 µM | AID 624467 | 360,000 tested, 0.99% active | Q96RJ0;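 active = activation above the mean activation of all test compounds in the run plus 3 SD, cut at about 38% in these data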
#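 Signal – calcium-sensitive Fluo-8 signal, excitation 470-495, emission 515-575 nm · System – RD-HGA16 (CHO) cells co-expressing Gα16 and hTAAR1 · Incubation – 17-24 h seeding, 75 min 37 °C dye, 30 min RT · Compound dosing – 3 µM single concentration · Repeats – no replicates (n 1)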
# OX1R antag-2 = antagonists of human orexin 1 receptor (OX1R). OX1R-expressing cells, FRET antagonist read-out. O43613. inhibition, % at 6.6 µM. 330,000 tested, 1.8% active; in the data active = inhibition mostly above about 38%, no sharp cut-off; inactive = mostly below about 40%;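 note: 0% = agonist challenge alone and 100% = reference antagonist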
# Active calls of the source: *; · = not tested or not shown.
SMILES,OX1R antag-1,CHO parental Ca,TAAR1 antag,TAAR1 agonist,OX1R antag-2
Cc1ccc(OCCSc2nc3ccccc3n2CCC(=O)O)cc1,12,-10,3,0,49*
CCN(CC)c1ccc(-c2c(C#N)c(N)nc(OC)c2C#N)cc1,5,36*,57*,33,17
O=C(Cc1ccc(Cl)cc1)Nc1ccc(Br)cc1,-4,8,32,40*,-11
Nc1cc(S(=O)(=O)Nc2ccccc2Cl)ccc1N1CCCCC1,45*,30*,38,6,24
CC(C)OC(=O)c1c2c(n3ccccc13)C(=O)c1ccccc1C2=O,23,16,45,40*,8
O=C(C(=O)N1CCOCC1)c1cn(CC(=O)N2CCc3ccccc3C2)c2ccccc12,-29,-14,-14,2,29
CCCC1/C(=N/O)CC(c2ccccc2)NC1c1ccccc1 (stereo not given),7,19,57*,18,21
C[C@H]1[C@@H]2C[C@@]3(O[C@H](c4ccccn4)N=C3C[C@@H]1c1ccccc1)N(Cc1ccncc1)C2=O,·,·,-2,5,·
O=C(COC(=O)CNC(=O)c1ccc(Cl)c([N+](=O)[O-])c1)NC(=O)c1ccccc1,-8,-2,-17,0,51*
CC1CCCN(C2=C(NS(=O)(=O)c3ccc(Cl)cc3)C(=O)c3ccccc3C2=O)C1 (stereo not given),-20,-2,14,4,30
CCOC(=O)c1c(C)[nH]c(C(=O)Cn2nnc(-c3ccccc3Cl)n2)c1C,13,13,47,18,26
CC(Sc1nc(-c2ccccc2)cc(C(F)(F)F)n1)C(=O)N1CCCC1 (stereo not given),-13,-11,-2,0,7
Cc1ccc2nc(Cl)c(C3CC(c4cccs4)=NN3C(=O)CCCC(=O)O)cc2c1 (stereo not given),-3,-5,-6,0,4
Cc1ccc(C(=O)CSc2cnc3ccccc3n2)cc1C,-8,-10,17,7,66*
COc1ccc(NC(=O)c2cc(-c3cc(C)cc(C)c3O)n[nH]2)cc1Cl,8,15,8,10,79*
Cc1ccc(NC(=O)c2cc(-c3cccs3)nc3ccccc23)nc1,-6,-25,53*,10,36
C[C@H](O)[C@@H]1CN2CCc3c([nH]c4ccccc34)[C@@H]2C[C@@H]1N(C)C(=S)NCCc1ccccc1,·,·,66*,78*,·
CCS(=O)(=O)c1ncc(Cl)c(C(=O)Nc2ccc(S(=O)(=O)N3CCC(C)CC3)cc2)n1,24,41*,34,3,47*
CCCCN1C(=O)C(CC(=O)NCCc2ccccn2)CC(C(=O)N(C(C)C)C(C)C)=C1C (stereo not given),·,·,-15,42*,·
COc1ccc(Br)cc1/C=N/NC(=O)c1ccc2nc[nH]c2c1,3,-4,3,1,41*
O=C(Oc1c(Br)cc([N+](=O)[O-])cc1Br)c1cccnc1,-15,-1,-4,7,53*
C=C(C)c1cc2c(ccc3ccc(=O)oc32)o1,38,-20,1,-2,75*
CC1Cc2ccccc2N1C(=O)c1ccc(N2CCCC2)c([N+](=O)[O-])c1 (stereo not given),-26,-5,42,6,29
CCn1c(Cc2cccs2)nnc1SCC(=O)NC(C)(C)C,-18,-10,1,1,1
CCN1CCN(C(c2cccnc2)c2c(NC(=O)c3ccco3)sc(C)c2C)CC1 (stereo not given),-15,-5,-5,1,5
SMILES,OX1R antag-1,CHO parental Ca,TAAR1 antag,TAAR1 agonist,OX1R antag-2
O=C(N[C@H](Cc1ccccc1)C(=O)NCc1ccc(OC(F)(F)F)cc1)[C@H]1O[C@@H](n2ccc(=O)[nH]c2=O)[C@H](O)[C@@H]1O,·,·,-16,0,·
O=C(CNC(=O)c1ccccc1F)OCC(=O)c1ccc(Cl)s1,-11,-7,-16,2,15
O=C(COC(=O)c1ccc([N+](=O)[O-])s1)NNC(=O)c1ccccc1,5,3,·,·,57*
C[C@@H]1ON(C)[C@H]2C[C@H]3c4[nH]c5cccc(-c6ccccc6)c5c4CCN3C[C@@H]12,·,·,-24,2,·
CCN(CC)S(=O)(=O)c1cccc(NC(=O)CNc2cccc(S(=O)(=O)N3CCCC3)c2)c1,28,57*,8,6,25
CC(C)Cc1ccc(C(C)NC(=O)Cc2ccc(S(=O)(=O)N3CCOCC3)s2)cc1 (stereo not given),-12,5,45,38*,0
CC(C)OC(=O)NCCOC(=O)Nc1ccc(Cl)c(Cl)c1,40,50*,28,5,38
Cc1[nH]nc2c1C(c1ccccc1)N(c1ccccc1)C2=O (stereo not given),·,·,-12,0,·
CN(C)S(=O)(=O)c1cccc(NC(=O)c2ccc(COc3ccccc3)cc2)c1,29,56*,77*,15,11
CCCOc1ccc(Br)cc1CSC(=N)N,0,14,50*,80*,12
CC1Cc2ccccc2N1C(=O)c1ccc(N2CCCCC2)c([N+](=O)[O-])c1 (stereo not given),-13,-16,42,3,50*
O=C(CCC(=O)N1CCOCC1)NCCc1ccccc1,-14,-6,63*,39*,6
O=C(CCNS(=O)(=O)c1cccc2nsnc12)NC1CCCc2ccccc21 (stereo not given),-28,-25,-6,2,58
O=C1CCC(C(=O)N2CCc3ccccc3C2)CN1CCCN1CCOCC1 (stereo not given),-11,2,13,1,20
COc1ccc(CN(C)C(=O)c2ccc(NS(=O)(=O)c3ccc(F)cc3)cc2)c(OC)c1,-6,1,-10,2,6
O=C(Nc1ccccc1C(=O)NCCCN1CCOCC1)c1ccc(Cl)cc1,-16,-15,10,4,19
CC(=NO)C1CCC2C3CCC4=CC(=NO)CCC4(C)C3C(O)CC12C (stereo not given),·,·,67*,21,·
Cc1ccc(S(=O)(=O)N2CCOCC2)cc1C(=O)NC(=S)N1CC(C)CC(C)C1 (stereo not given),-29,-19,-2,39*,17
CC1(C(=O)NCc2ccc(Cl)c(Cl)c2)Oc2cccnc2NC1=O (stereo not given),11,4,28,53*,3
O=C(NC(=S)NNC(=O)c1cccs1)c1ccccc1,-3,3,28,37,4
O=C(CSc1nnnn1-c1ccccc1)Nc1ccc(Cl)cn1,0,44*,-5,12,11
O=C(CSc1n[nH]c(-c2ccncc2)n1)NCCc1ccccc1,-8,-1,-5,7,3
COC(=O)c1cccc(-n2c(C)cc(O)cc2=O)c1,·,·,-3,1,·
O=[N+]([O-])c1ccc(-c2nnc3cccc(Cl)n23)cc1,-18,-7,-6,-1,49*
Cc1cc(/C=C2\SC(=S)N(Cc3ccco3)C2=O)c(C)n1-c1cccnc1,·,·,20,20,·
